Laboratory results from ChEMBL document CHEMBL1144504, “Antitumor studies. Part 1: design, synthesis, antitumor activity, and AutoDock study of 2-deoxo-2-phenyl-5-deazaflavins and 2-deoxo-2-phenylflavin-5-oxides as a new class of antitumor agents” (Bioorg Med Chem, 2007).
pIC50: −log10 of the molar value.

Legend:
[1] = test system: CCRF-HSB-2; experiment: Growth inhibition of human CCRF-HSB-2 cells by MTT assay; type: functional, cell-based
How it was run: (§1)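 5×10^3 cells per well seeded with compound added simultaneously, triplicate wells, 72 h at 37 °C in humidified 5% CO2. MTT (5 mg/mL stock in Ca/Mg-free PBS) added for a further 4 h at 37 °C. Formazan solubilized in 0.02 N HCl/50% DMF/20% SDS, OD570 read. Inhibition (%) = (1 − T/C) × 100 against mean control; IC50 taken from dose–response curve.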

[2] = test system: KB; experiment: Growth inhibition of human KB cells by MTT assay; type: functional, cell-based; how it was run: as §1
[3] = test system: HCT-116; experiment: Growth inhibition of human HCT116 cells by MTT assay; type: functional, cell-based; how it was run: as §1
[4] = test system: NCI-H460; experiment: Growth inhibition of human NCI-H460 cells by MTT assay; type: functional, cell-based; how it was run: as §1
[5] = test system: A-431; experiment: Growth inhibition of human A431 cells by MTT assay; type: functional, cell-based; how it was run: as §1
[6] = test system: A-431; experiment: Antitumor activity against human A431 xenograft in intratumorally dosed BALB/c nude mouse at 25 mg/kg after 17 days relative control; type: functional
How it was run: (§2)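 A431 implanted subcutaneously in BALB/c nude mice; dosing begins (day 1) when tumors reach 100–300 mm3. Compound suspended in 0.5% gum arabic. Intratumoral: five daily doses per week for 3 weeks (days 1-5, 8-12, 15-19). Intraperitoneal and oral: daily for 10 days (days 1-10). Tumor length a and width b measured 2–3 times weekly; volume = a×b²/2; T/C % = (Tn/T1)×100/(Cn/C1).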

[7] = test system: Mus musculus; experiment: Weight change in intratumorally dosed BALB/c nude mouse bearing human A431 cells at 25 mg/kg after 17 days; type: functional, A-431
How it was run: (§3)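 BALB/c nude mice bearing subcutaneous A431 tumors, dosed from the day tumors reach 100–300 mm3. Vehicle: 0.5% gum arabic suspension. Intratumoral schedule: days 1-5, 8-12, 15-19. Intraperitoneal and oral schedule: daily, days 1-10. Body weight change in g recorded at 17 days (it), 10 days (ip) or 18 days (po) after treatment.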

[8] = test system: A-431; experiment: Antitumor activity against human A431 xenograft in BALB/c nude mouse at 75 mg/kg, po after 18 days relative control; type: functional; how it was run: as §2
[9] = test system: Mus musculus; experiment: Weight change in human A431 xenografted BALB/c nude mouse at 150 mg/kg, po after 18 days; type: functional; how it was run: as §3
[10] = test system: Mus musculus; experiment: Weight change in human A431 xenografted BALB/c nude mouse at 100 mg/kg, ip after 10 days; type: functional; conditions: route intraperitoneal; how it was run: as §3
[11] = test system: Mus musculus; experiment: Weight change in human […] A431 xenografted BALB/c nude mouse at 75 mg/kg, po after 18 days; type: functional; how it was run: as §3
[12] = test system: A-431; experiment: Antitumor activity against human A431 xenograft in BALB/c nude mouse at 100 mg/kg, ip after 10 days relative control; type: functional; conditions: route intraperitoneal; how it was run: as §2
[13] = test system: A-431; experiment: Antitumor activity against human A431 xenograft in BALB/c nude mouse at 150 mg/kg, po after 18 days relative control; type: functional; how it was run: as §2
[14] = test system: A-431; experiment: Antitumor activity against human A431 xenograft in BALB/c nude mouse at 1 mg/kg, po after 18 days relative control; type: functional
How it was run: (§4)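 Subcutaneous A431 xenografts in BALB/c nude mice were dosed orally once tumors reached 100–300 mm3 (day 1). Dosing was daily for days 1–10 as a suspension in 0.5% gum arabic. Volume = (a×b²)/2 from calipered length and width. Relative volume T/C % = (Tn/T1)×100/(Cn/C1) and body weight change (g) were assessed 18 days after treatment.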

[15] = test system: Mus musculus; experiment: Weight change in human A431 xenografted BALB/c nude mouse at 1 mg/kg, po after 18 days; type: functional; how it was run: as §4
[16] = test system: Mus musculus; experiment: Weight change in human A431 xenografted BALB/c nude mouse at 1 mg/kg, ip after 10 days; type: functional; conditions: route intraperitoneal
How it was run: (§5)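 A431 cells implanted subcutaneously into BALB/c nude mice. Dosing began (day 1) once tumors reached 100–300 mm3, given ip as a suspension in 0.5% gum arabic, daily for days 1–10. Tumor length (a) and width (b) were measured 2–3 times weekly; volume = (a×b²)/2. T/C % = (Tn/T1)×100/(Cn/C1), read on day 10. Body weight change was given in g.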

[17] = test system: A-431; experiment: Antitumor activity against human A431 xenograft in BALB/c nude mouse at 1 mg/kg, ip after 10 days relative control; type: functional; conditions: route intraperitoneal; how it was run: as §5
[18] = test system: Mus musculus; experiment: Weight change in intratumorally dosed BALB/c nude mouse bearing human A431 cells at 1 mg/kg after 17 days; type: functional, A-431
How it was run: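 A431 was transplanted subcutaneously into BALB/c nude mice. Intratumoral injections of a suspension in 0.5% gum arabic started when tumors reached 100–300 mm3. Injections were given five consecutive days per week for 3 weeks (days 1–5, 8–12, 15–19). Body weight change (g) was recorded on day 17.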

Row | SMILES | pIC50 [1] | pIC50 [2] | pIC50 [3] | pIC50 [4] | also measured
1 | COc1ccc2cc3c(=O)nc(-c4ccccc4)nc-3n(C)c2c1 | 5.67 | 5.30 |  |  | 
2 | COc1ccc2cc3c(=O)nc(-c4ccccc4)nc-3[nH]c2c1 | 4.61 | 4.20 |  |  | 
3 | Cc1cccc2cc3c(=O)nc(-c4ccccc4)nc-3[nH]c12 | 3.52 | < 3.46 |  |  | 
4 | COc1ccc2c(c1)[n+]([O-])c1c(=O)nc(-c3ccccc3)nc-1n2C |  |  | 6.14 | 5.88 | 
5 | COc1cc2c(c(OC)c1OC)[n+]([O-])c1c(=O)nc(-c3ccccc3)nc-1n2C |  |  | 5.42 | 5.43 | 
6 | CCn1c2nc(-c3ccccc3)nc(=O)c-2cc2ccccc21 | 5.75 | 5.58 |  |  | Activity [6]: 109%; pIC50 [5]: 6.12; Activity [7]: -1.6 g
7 | Cn1c2nc(-c3ccccc3)nc(=O)c-2cc2ccccc21 | 4.93 | 5.63 | 5.68 | 5.65 | Activity [6]: 57.2%; Activity [8]: 97.6%; pIC50 [5]: 5.84; Activity [7]: 0.1 g; Activity [9]: -0.4 g; Activity [10]: -1.7 g; Activity [11]: -0.9 g; Activity [12]: 53.4%; Activity [13]: 51.8%
8 | CCn1c2nc(-c3ccccc3)nc(=O)c-2[n+]([O-])c2cc(C)ccc21 | 5.77 | 5.53 |  |  | 
9 | O=c1nc(-c2ccccc2)nc2[nH]c3ccccc3cc1-2 | 5.42 | 5.29 |  |  | pIC50 [5]: 5.41
10 | COc1cccc2c1C(=O)c1c(O)c3c(c(O)c1C2=O)C[C@@](O)(C(=O)CO)C[C@@H]3O[C@H]1C[C@H](N)[C@H](O)[C@H](C)O1 [DOXORUBICIN] |  |  |  |  | pIC50 [5]: 7.30
11 | CN[C@@H]1C[C@H]2O[C@@](C)([C@@H]1OC)n1c3ccccc3c3c4c(c5c6ccccc6n2c5c31)C(=O)NC4 [STAUROSPORINE] |  |  |  |  | Activity [14]: 72.9%; Activity [15]: -2 g; Activity [16]: -1 g; Activity [17]: 84.9%; Activity [18]: -0.6 g

More lines, in order of rising pIC50 [1], values ahead:

Row | pIC50 [1] | pIC50 [2] | pIC50 [3] | pIC50 [4] | SMILES | also measured
12 | 5.83 | 5.73 | 5.77 | 5.68 | Cc1ccc2c(c1)cc1c(=O)nc(-c3ccccc3)nc-1n2C | pIC50 [5]: 5.61
13 | 5.89 | 5.48 |  |  | Cc1cccc2c1n(C)c1nc(-c3ccccc3)nc(=O)c-1[n+]2[O-] | 
14 | 5.91 | 6.30 | 5.54 | 5.51 | COc1ccc2c(c1)cc1c(=O)nc(-c3ccccc3)nc-1n2C | 
15 | 6.01 | 5.66 | 5.18 | 5.22 | CC(C)n1c2nc(-c3ccccc3)nc(=O)c-2[n+]([O-])c2ccccc21 | 
16 | 6.01 | 5.97 | 5.74 | 5.57 | Cn1c2nc(-c3ccccc3)nc(=O)c-2[n+]([O-])c2ccccc21 | pIC50 [5]: 5.88
17 | 6.02 | 5.62 |  |  | CCn1c2nc(-c3ccccc3)nc(=O)c-2[n+]([O-])c2ccccc21 | 
18 | 6.14 | 6.29 |  |  | CCn1c2nc(-c3ccccc3)nc(=O)c-2cc2cc(C)ccc21 | 
19 | 6.15 | 5.40 |  |  | Cc1cccc2cc3c(=O)nc(-c4ccccc4)nc-3n(C)c12 | 
20 | 6.30 | 5.76 | 5.49 | 5.36 | Cc1ccc2c(c1)[n+]([O-])c1c(=O)nc(-c3ccccc3)nc-1n2C | 
21 | 6.82 | 6.15 |  |  | Nc1ccn([C@@H]2O[C@H](CO)[C@@H](O)[C@@H]2O)c(=O)n1 [CYTARABINE] | 
